≈ marks a conversion by molar mass, not a printed value.
Key:
Cytochrome P450 2C8 = target: T1, Cytochrome P450 2C8 (Homo sapiens, UniProt P10632); experiment: Inhibition of CYP2C8 in human liver microsomes using amodiaquine as substrate preincubated with compound followed by NADPH addition by LC-MS/MS analysis; assay type: ADME, Microsome
T1 sequence (P10632 whole entry): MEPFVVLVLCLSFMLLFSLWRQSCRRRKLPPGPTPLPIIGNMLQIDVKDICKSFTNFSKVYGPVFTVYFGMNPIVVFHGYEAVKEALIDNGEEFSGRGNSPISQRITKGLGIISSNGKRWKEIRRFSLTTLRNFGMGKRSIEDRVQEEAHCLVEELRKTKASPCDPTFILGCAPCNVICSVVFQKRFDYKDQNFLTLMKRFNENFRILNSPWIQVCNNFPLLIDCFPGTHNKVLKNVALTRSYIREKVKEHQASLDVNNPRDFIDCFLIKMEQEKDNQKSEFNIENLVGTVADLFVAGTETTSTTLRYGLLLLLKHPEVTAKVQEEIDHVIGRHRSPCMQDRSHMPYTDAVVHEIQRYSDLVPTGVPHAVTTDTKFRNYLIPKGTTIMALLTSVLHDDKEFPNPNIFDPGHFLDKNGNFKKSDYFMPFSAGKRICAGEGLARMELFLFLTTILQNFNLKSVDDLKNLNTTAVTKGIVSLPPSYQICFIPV

Cytochrome P450 2C9 = Cytochrome P450 2C9 (Homo sapiens, UniProt P11712); experiment: Inhibition of CYP2C9 in human liver microsomes using diclofenac as substrate preincubated with compound followed by NADPH addition by LC-MS/MS analysis; assay type: ADME, Microsome
Chain of Cytochrome P450 2C9 (P11712 whole entry): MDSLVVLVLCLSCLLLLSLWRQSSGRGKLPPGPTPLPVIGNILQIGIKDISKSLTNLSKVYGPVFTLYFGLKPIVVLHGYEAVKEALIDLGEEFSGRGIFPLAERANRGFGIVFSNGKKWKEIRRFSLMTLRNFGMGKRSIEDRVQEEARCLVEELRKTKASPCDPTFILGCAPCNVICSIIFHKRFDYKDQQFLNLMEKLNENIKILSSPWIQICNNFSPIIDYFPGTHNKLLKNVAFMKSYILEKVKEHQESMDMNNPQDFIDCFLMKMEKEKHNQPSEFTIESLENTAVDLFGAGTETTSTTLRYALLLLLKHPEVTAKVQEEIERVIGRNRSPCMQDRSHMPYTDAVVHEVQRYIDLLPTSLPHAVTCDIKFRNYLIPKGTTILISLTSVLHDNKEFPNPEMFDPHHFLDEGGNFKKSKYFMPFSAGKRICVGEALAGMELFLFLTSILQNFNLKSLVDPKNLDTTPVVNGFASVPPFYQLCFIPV

[1] = Aqueous solubility of the compound at pH 4.5 incubated for 24 hrs under shaking condition by LC-UV analysis; assay type: physicochemical; settings: aqueous medium
How it was run: (§1)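 The highest concentration tested was 250 μM, so results are capped at that level. Values are reported in µg/ml.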

[2] = Lipophilicity, logP of the compound; assay type: physicochemical; settings: octanol/water
Cytochrome P450 3A4 = Cytochrome P450 3A4 (Homo sapiens, UniProt P08684); experiment: Inhibition of CYP3A4 in human liver microsomes using midazolam as substrate preincubated with compound followed by NADPH addition by LC-MS/MS analysis; assay type: ADME, Microsome
Chain of Cytochrome P450 3A4 (P08684 whole entry): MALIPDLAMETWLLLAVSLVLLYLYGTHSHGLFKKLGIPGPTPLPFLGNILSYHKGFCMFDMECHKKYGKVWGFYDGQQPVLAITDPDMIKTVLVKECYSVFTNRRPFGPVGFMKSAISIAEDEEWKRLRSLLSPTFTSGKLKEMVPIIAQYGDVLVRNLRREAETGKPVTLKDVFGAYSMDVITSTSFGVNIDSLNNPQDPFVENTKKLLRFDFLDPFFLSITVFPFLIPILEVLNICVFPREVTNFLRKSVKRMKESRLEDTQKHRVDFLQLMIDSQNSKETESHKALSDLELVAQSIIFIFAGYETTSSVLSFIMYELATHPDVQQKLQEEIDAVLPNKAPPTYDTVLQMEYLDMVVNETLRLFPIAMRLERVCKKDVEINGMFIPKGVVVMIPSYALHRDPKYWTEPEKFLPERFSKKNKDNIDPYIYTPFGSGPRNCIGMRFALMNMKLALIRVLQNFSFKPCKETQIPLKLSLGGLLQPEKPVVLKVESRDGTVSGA

[3] = Octanol-water partition coefficient, logD of the compound at pH 11 by HPLC analysis; assay type: physicochemical; settings: read-out: logD
Cytochrome P450 2D6 = Cytochrome P450 2D6 (Homo sapiens, UniProt P10635); experiment: Inhibition of CYP2D6 in human liver microsomes using dextromethorphan as substrate preincubated with compound followed by NADPH addition by LC-MS/MS analysis; assay type: ADME, Microsome
Chain of Cytochrome P450 2D6 (P10635 whole entry): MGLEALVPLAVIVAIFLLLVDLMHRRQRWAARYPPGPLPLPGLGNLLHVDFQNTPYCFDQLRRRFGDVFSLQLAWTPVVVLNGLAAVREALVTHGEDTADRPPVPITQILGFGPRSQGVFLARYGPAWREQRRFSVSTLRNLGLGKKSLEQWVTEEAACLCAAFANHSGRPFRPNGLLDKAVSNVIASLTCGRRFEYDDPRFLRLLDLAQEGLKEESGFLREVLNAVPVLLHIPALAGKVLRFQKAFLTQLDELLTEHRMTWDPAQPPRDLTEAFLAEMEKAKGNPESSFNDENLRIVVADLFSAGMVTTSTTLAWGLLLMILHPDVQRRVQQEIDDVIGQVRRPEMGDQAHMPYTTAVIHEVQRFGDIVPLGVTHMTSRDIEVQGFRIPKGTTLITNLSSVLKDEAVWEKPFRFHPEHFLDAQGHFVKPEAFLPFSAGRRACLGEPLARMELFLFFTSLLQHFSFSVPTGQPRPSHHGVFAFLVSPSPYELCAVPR

[4] = Octanol-water partition coefficient, logD of the compound at pH 2 by HPLC analysis; assay type: physicochemical
[5] = Permeability of the compound at pH 7.4 by PAMPA assay; assay type: ADME; settings: read-out: permeability
Cytochrome P450 2C19 = Cytochrome P450 2C19 (Homo sapiens, UniProt P33261); experiment: Inhibition of CYP2C19 in human liver microsomes using mephenytoin as substrate preincubated with compound followed by NADPH addition by LC-MS/MS analysis; assay type: ADME, Microsome
Chain of Cytochrome P450 2C19 (P33261 whole entry): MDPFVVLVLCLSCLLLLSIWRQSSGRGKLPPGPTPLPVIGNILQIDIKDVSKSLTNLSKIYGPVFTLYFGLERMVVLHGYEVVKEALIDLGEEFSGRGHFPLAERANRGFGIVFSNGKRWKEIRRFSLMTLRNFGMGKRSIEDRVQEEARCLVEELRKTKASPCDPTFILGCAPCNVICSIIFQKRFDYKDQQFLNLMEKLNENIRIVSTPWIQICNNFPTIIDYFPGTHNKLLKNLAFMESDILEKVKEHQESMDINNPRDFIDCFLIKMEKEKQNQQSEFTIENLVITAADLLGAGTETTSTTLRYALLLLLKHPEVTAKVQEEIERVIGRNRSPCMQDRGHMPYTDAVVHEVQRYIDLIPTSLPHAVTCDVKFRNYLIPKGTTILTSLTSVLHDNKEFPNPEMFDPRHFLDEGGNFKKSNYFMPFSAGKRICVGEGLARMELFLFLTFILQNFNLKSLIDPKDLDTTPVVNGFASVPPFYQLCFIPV

[6] = Metabolic stability in human liver microsomes assessed as hepatic blood flow at 1 uM preincubated with compound followed by NADPH addition by LC-MS/MS analysis; assay type: ADME, Microsome; settings: read-out: QH
[7] = Cytotoxicity against human HepG2 cells assessed as cell growth inhibition incubated for 24 hrs by MTT assay; assay type: toxicity, cell-based
How it was run: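 HepG2 human hepatoma cells were exposed to compound at concentrations up to 400 µM and viability was read by MTT. The result is given in µM.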

[8] = Aqueous solubility of the compound at pH 2.2 incubated for 24 hrs under shaking condition by LC-UV analysis; assay type: physicochemical; settings: aqueous medium; how it was run: as §1
[9] = Aqueous solubility of the compound at pH 6.8 incubated for 24 hrs under shaking condition by LC-UV analysis; assay type: physicochemical; settings: aqueous medium; how it was run: as §1
[10] = Hydrolytic stability of the compound in aqueous buffer at pH 7.4 assessed as compound decomposition measured after 3 days by HPLC analysis; assay type: physicochemical; settings: time 3 day, read-out: Drug degradation
How it was run: (§2)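 Compound was held for 3 days at 40 °C in 0.1 M HCl in water or in aqueous buffer at pH 7.4. Dissolution was confirmed by eye, and decomposition is reported as % loss of parent.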

[11] = Photostability of the compound at pH 7.1 assessed as compound degradation administered as solution irradiated with sun light and measured after 7 days by HPLC analysis; assay type: physicochemical; settings: time 7 day, read-out: Drug degradation
How it was run: (§3)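 Compound in solution was kept for 7 days under "mild" light-stress conditions, with no pH adjustment. The pH listed for each compound is the solution's own intrinsic pH. Result is % degradation of parent.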

[12] = Hydrolytic stability of the compound in aqueous HCl assessed as compound decomposition measured after 3 days by HPLC analysis; assay type: physicochemical; settings: time 3 day, read-out: Drug degradation; how it was run: as §2
[13] = Stability of the compound at pH 7.4 assessed as half life measured after 24 hrs in presence of GSH by HPLC analysis; assay type: physicochemical; settings: solution with GSH
[14] = Photostability of the compound assessed as compound degradation administered as solid irradiated with sun light and measured after 7 days by HPLC analysis
[15] = Photostability of the compound assessed as compound degradation administered as aqueous solution irradiated with UV and measured after 24 hrs by HPLC analysis
[16] = Dissociation constant, pKa of the compound by dip probe absorption spectroscopy; assay type: physicochemical
[17] = Photostability of the compound at pH 4.0 assessed as compound degradation administered as solution irradiated with sun light and measured after 7 days by HPLC analysis; assay type: physicochemical; settings: time 7 day, read-out: Drug degradation; how it was run: as §3

SMILES: NC(=O)C1CCN(C(=O)c2ccc3cccccc2-3)CC1
- IC50 (Cytochrome P450 2C8): > 50 µM
- IC50 (Cytochrome P450 2C9): > 50 µM
- solubility thermodynamic at 24 h [1]: > 57 µg/mL
- logP [2]: 0.6
- IC50 (Cytochrome P450 3A4): > 50 µM
- logD [3]: 0.6
- IC50 (Cytochrome P450 2D6): > 50 µM
- logD [4]: 1.2
- Papp [5]: 0.5 ×10⁻⁶ cm/s
- IC50 (Cytochrome P450 2C19): > 50 µM
- hepatic extraction ratio at 1 µM [6]: < 0.23
- EC50 at 24 h [7]: > 400 µM
- solubility thermodynamic at 24 h [8]: > 71 µg/mL
- solubility thermodynamic at 24 h [9]: > 58 µg/mL

SMILES: O=C(O)c1ccc2ccc(C(=O)c3ccc(C(F)(F)F)cc3)c-2cc1
- IC50 (Cytochrome P450 2C8): 13 µM
- IC50 (Cytochrome P450 2C9): > 50 µM
- IC50 (Cytochrome P450 3A4): > 50 µM
- IC50 (Cytochrome P450 2D6): > 50 µM
- IC50 (Cytochrome P450 2C19): > 50 µM

SMILES: O=C(Cn1ccccc1=O)Nc1cc2cccccc-2c1
- degraded at 72 h [10]: < 0.5%
- solubility thermodynamic at 24 h [1]: 2 µg/mL (≈ 7.19 µM)
- logP ([2]; read-out: logP): 1.7
- logD [3]: 1.7
- degraded at 168 h [11]: 85%
- logD ([4]; read-out: logD): 2
- Papp [5]: 3.7 ×10⁻⁶ cm/s
- hepatic extraction ratio at 1 µM [6]: < 0.23
- degraded at 72 h [12]: 3.5%
- solubility thermodynamic at 24 h [8]: 4 µg/mL (≈ 14.4 µM)
- half-life [13]: > 41.7 days
- solubility thermodynamic at 24 h [9]: 2 µg/mL (≈ 7.19 µM)
- degraded at 168 h [14]: < 0.5%

SMILES: C=CC(=O)N1C[C@H](Nc2ncnc3[nH]ccc23)CC[C@@H]1C [RITLECITINIB]
- half-life [13]: 1.33 days

SMILES: CN(C)C(=O)c1c[nH]c2ccccc12
- solubility thermodynamic at 24 h [1]: > 47 µg/mL
- logP [2]: 0.4
- logD [3]: 0.4
- logD [4]: 1.1
- Papp [5]: 2.2 ×10⁻⁶ cm/s
- degraded at 24 h [15]: < 0.5%
- hepatic extraction ratio at 1 µM [6]: 0.25
- solubility thermodynamic at 24 h [8]: > 47 µg/mL
- solubility thermodynamic at 24 h [9]: > 44 µg/mL

SMILES: O=C(O)c1c[nH]c2ccccc12
- pKa [16]: 5.29

SMILES: O=C(O)c1ccc2cccccc1-2
- pKa [16]: 5.1

SMILES: O=C(O)c1ccc2cccc-2cc1
- degraded at 72 h [10]: < 0.5%
- degraded at 72 h [12]: 1.5%
- degraded at 168 h [17]: < 0.5%
- half-life [13]: > 41.7 days
- pKa [16]: 3.5
- degraded at 168 h [14]: < 0.5%

SMILES: Cn1cc(C(=O)c2ccccc2)c2cc(C(=O)NCCc3cnc[nH]3)ccc21
- solubility thermodynamic at 24 h [1]: 107 µg/mL (≈ 287 µM)
- logP ([2]; read-out: logP): 1.5
- logD [3]: 1.5
- logD ([4]; read-out: logD): 0.9
- Papp [5]: 0.1 ×10⁻⁶ cm/s
- hepatic extraction ratio at 1 µM [6]: 0.23
- solubility thermodynamic at 24 h [8]: 84 µg/mL (≈ 226 µM)
- solubility thermodynamic at 24 h [9]: 72 µg/mL (≈ 193 µM)

SMILES: COc1cccc(C(=O)c2ccc3ccc(C(=O)O)ccc2-3)c1
- IC50 (Cytochrome P450 2C8): 22 µM
- IC50 (Cytochrome P450 2C9): > 50 µM
- IC50 (Cytochrome P450 3A4): > 50 µM
- IC50 (Cytochrome P450 2D6): > 50 µM
- IC50 (Cytochrome P450 2C19): > 50 µM

SMILES: CN(C)C(=O)Cc1ccc2ccn(C)c2c1
- solubility thermodynamic at 24 h [1]: > 53 µg/mL
- logP ([2]; read-out: logP): 1.7
- logD [3]: 1.7
- logD ([4]; read-out: logD): 1.9
- Papp [5]: 7.6 ×10⁻⁶ cm/s
- hepatic extraction ratio at 1 µM [6]: < 0.23
- solubility thermodynamic at 24 h [8]: > 54 µg/mL
- solubility thermodynamic at 24 h [9]: > 53 µg/mL

From ChEMBL document CHEMBL5120825, “The azulene scaffold from a medicinal chemist's perspective: Physicochemical and in vitro parameters relevant for drug discovery” (Eur J Med Chem, 2022)
